What was measured:
[1] = biological target: T1, Estrogen receptor (Homo sapiens) (UniProt P03372); assay: Competitive inhibition of ER-alpha (unknown origin)-GRIP1 interaction expressed in human HepG2 cells assessed as decrease in reporter gene activity at <20 uM after 40 hrs relative to control; type: cell-based; parameters: scale not given: the % may be the effect or the level left
T1 sequence (whole entry): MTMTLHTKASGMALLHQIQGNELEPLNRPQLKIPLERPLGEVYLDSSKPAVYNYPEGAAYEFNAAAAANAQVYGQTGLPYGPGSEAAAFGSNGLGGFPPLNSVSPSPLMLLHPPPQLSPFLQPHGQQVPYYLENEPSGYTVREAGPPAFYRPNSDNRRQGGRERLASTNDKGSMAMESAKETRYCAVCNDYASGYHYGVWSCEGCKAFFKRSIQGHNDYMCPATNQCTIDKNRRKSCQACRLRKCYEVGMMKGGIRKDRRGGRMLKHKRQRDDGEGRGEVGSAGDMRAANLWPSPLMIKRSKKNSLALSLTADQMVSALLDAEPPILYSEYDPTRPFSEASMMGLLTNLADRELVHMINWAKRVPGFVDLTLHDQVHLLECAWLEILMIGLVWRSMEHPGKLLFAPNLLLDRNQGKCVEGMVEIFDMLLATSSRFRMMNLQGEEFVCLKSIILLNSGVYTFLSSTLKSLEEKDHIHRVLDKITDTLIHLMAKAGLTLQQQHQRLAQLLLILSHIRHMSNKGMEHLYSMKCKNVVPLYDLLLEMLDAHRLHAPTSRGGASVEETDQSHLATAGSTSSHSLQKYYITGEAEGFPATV
In short: (§1)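 HepG2 cells transfected with VP16-ERα, Gal4-DBD-fused GRIP1 LxxLL2 peptide and 5xGal4Luc3 reporter. […] Scored as >50% decrease or increase at <20, 20–50 or >50 μM, or <20% change. 4-hydroxytamoxifen as antagonist control. Cell death and precipitation flagged.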

[2] = biological target: T1, Estrogen receptor (Homo sapiens); assay: Competitive inhibition of ER-alpha (unknown origin)-GRIP1 interaction expressed in human HepG2 cells assessed as decrease in reporter gene activity at <20 uM after 40 hrs in presence of estradiol relative to control; type: cell-based; parameters: scale not given: the % may be the effect or the level left; in short: as §1
[3] = biological target: T1, Estrogen receptor (Homo sapiens); assay: Inhibition of ER-alpha (unknown origin) transcriptional activity expressed in ER-negative human SKBR3 cells coexpressing ERE assessed as decrease in reporter gene activity at <20 uM after 40 hrs in presence of estradiol relative to control; type: cell-based; parameters: scale not given: the % may be the effect or the level left; conditions: SK-BR-3
In short: (§2)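 ER-negative SKBR3 cells cotransfected with 3xERE-TATA-luciferase, RST7-ERα and pCMV-β-gal for normalization. […] Scored as >50% decrease or increase at <20, 20–50 or >50 μM, or <20% change. 4-hydroxytamoxifen as antagonist control. Cell death above 50 μM flagged.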

[4] = biological target: T2, Estrogen receptor (Homo sapiens, UniProt P03372); assay: Mixed-type inhibition of ER-alpha (unknown origin) expressed in ER-negative human SKBR3 cells coexpressing ERE using estradiol as substrate; type: cell-based, SK-BR-3
T2 sequence (P03372 whole entry): T1 sequence (whole entry)

[5] = biological target: T1, Estrogen receptor (Homo sapiens); assay: Inhibition of ER-alpha (unknown origin) transcriptional activity expressed in ER-negative human SKBR3 cells coexpressing ERE assessed as decrease in reporter gene activity at <20 uM after 40 hrs relative to control; type: cell-based; parameters: scale not given: the % may be the effect or the level left; conditions: SK-BR-3; in short: as §2
[6] = Cytotoxicity against ER-negative human SKBR3 cells expressing ER-alpha coexpressing ERE assessed as cell death at >50 uM in presence of estradiol; type: cell-based; conditions: sk-br-3; in short: as §2
[7] = biological target: T1, Estrogen receptor (Homo sapiens); assay: Competitive inhibition of ER-alpha (unknown origin)-GRIP1 interaction expressed in human HepG2 cells assessed as change in reporter gene activity after 40 hrs in presence of estradiol relative to control; type: cell-based; parameters: concentration or dose not given beside the values; in short: as §1
[8] = biological target: T1, Estrogen receptor (Homo sapiens); assay: Inhibition of ER-alpha (unknown origin) transcriptional activity expressed in ER-negative human SKBR3 cells coexpressing ERE assessed as change in reporter gene activity after 40 hrs in presence of estradiol relative to control; type: cell-based; parameters: concentration or dose not given beside the values; conditions: SK-BR-3; in short: as §2
[9] = biological target: T1, Estrogen receptor (Homo sapiens); assay: Inhibition of ER-alpha (unknown origin) transcriptional activity expressed in ER-negative human SKBR3 cells coexpressing ERE assessed as increase in reporter gene activity at >50 uM after 40 hrs relative to control; type: cell-based; parameters: scale not given: the % may be the effect or the level left; conditions: SK-BR-3; in short: as §2
[10] = system: HepG2; assay: Cytotoxicity against human HepG2 cells expressing ER-alpha coexpressing GRIP1 assessed as cell death at >50 uM; type: cell-based; in short: as §1
[11] = Cytotoxicity against ER-negative human SKBR3 cells expressing ER-alpha coexpressing ERE assessed as cell death at >50 uM; type: cell-based; conditions: sk-br-3; in short: as §2
[12] = system: HepG2; assay: Cytotoxicity against human HepG2 cells expressing ER-alpha coexpressing GRIP1 assessed as cell death at >50 uM in presence of estradiol; type: cell-based; in short: as §1
[13] = biological target: T1, Estrogen receptor (Homo sapiens); assay: Competitive inhibition of ER-alpha (unknown origin)-GRIP1 interaction expressed in human HepG2 cells assessed as increase in reporter gene activity at >50 uM after 40 hrs relative to control; type: cell-based; parameters: scale not given: the % may be the effect or the level left; in short: as §1
[14] = biological target: T1, Estrogen receptor (Homo sapiens); assay: Competitive inhibition of ER-alpha (unknown origin)-GRIP1 interaction expressed in human HepG2 cells assessed as change in reporter gene activity after 40 hrs relative to control; type: cell-based; parameters: concentration or dose not given beside the values; in short: as §1
[15] = biological target: T1, Estrogen receptor (Homo sapiens); assay: Competitive inhibition of ER-alpha (unknown origin)-GRIP1 interaction expressed in human HepG2 cells assessed as decrease in reporter gene activity at >50 uM after 40 hrs in presence of estradiol relative to control; type: cell-based; parameters: scale not given: the % may be the effect or the level left; in short: as §1
[16] = biological target: T1, Estrogen receptor (Homo sapiens); assay: Competitive inhibition of ER-alpha (unknown origin)-GRIP1 interaction expressed in human HepG2 cells assessed as decrease in reporter gene activity at >50 uM after 40 hrs relative to control; type: cell-based; parameters: scale not given: the % may be the effect or the level left; in short: as §1
[17] = biological target: T1, Estrogen receptor (Homo sapiens); assay: Inhibition of ER-alpha (unknown origin) transcriptional activity expressed in ER-negative human SKBR3 cells coexpressing ERE assessed as change in reporter gene activity after 40 hrs relative to control; type: cell-based; parameters: concentration or dose not given beside the values; conditions: SK-BR-3; in short: as §2
[18] = biological target: T2, Estrogen receptor; assay: Competitive inhibition of ER-alpha (unknown origin) ligand binding pocket expressed in ER-negative human SKBR3 cells coexpressing ERE using estradiol as substrate; type: cell-based, SK-BR-3
In short: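 SKBR3 (ER-negative breast cancer) cells were transfected with RST7–ERα, a 3xERE-TATA-luciferase reporter and a pCMV-β-gal normalization control. […] Cells were incubated 40 h, then luciferase reporter activity was read.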

## CCOC(=O)COc1ccc(-c2ccc(OCCN(C)C)cc2)cc1CC1CCCCC1
[1]
  Activity: > 50%
[2]
  Activity: > 50%
[3]
  Activity: > 50%
[4]
  IC50: 12.7 µM
[5]
  Activity: > 50%

## CCOC(=O)COc1ccc(-c2ccc(OCCN(C)C)c(Cc3ccc4ccccc4c3)c2)cc1Cc1ccc2ccccc2c1
[6]
  Activity: Toxic
[7]
  Activity: < 20%
[8]
  Activity: < 20%
[9]
  Activity: > 50%
[10]
  Activity: Toxic
[11]
  Activity: Toxic
[12]
  Activity: Toxic
[13]
  Activity: > 50%

## CCOC(=O)COc1ccc(-c2ccc(OCCN(C)C)c(CC3CCCCC3)c2)cc1CC1CCCCC1
[6]
  Activity: Toxic
[8]
  Activity: < 20%
[9]
  Activity: > 50%
[14]
  Activity: < 20%
[15]
  Activity: > 50%
[11]
  Activity: Toxic

## CCOC(=O)COc1ccc(-c2ccc(O)c(Cc3ccc4ccccc4c3)c2)cc1Cc1ccc2ccccc2c1
[7]
  Activity: < 20%
[8]
  Activity: < 20%
[9]
  Activity: > 50%
[14]
  Activity: < 20%

## CCOC(=O)COc1ccc(-c2ccc(OCCN(C)C)cc2)cc1Cc1ccc(-c2ccccc2)cc1
[16]
  Activity: > 50%
[7]
  Activity: < 20%
[8]
  Activity: < 20%
[17]
  Activity: < 20%
[10]
  Activity: Toxic
[12]
  Activity: Toxic

## CCCCCCCc1cc(-c2ccc(OCC(=O)OCC)c(CCCCCCC)c2)ccc1OCCN(C)C
[7]
  Activity: < 20%
[8]
  Activity: < 20%
[9]
  Activity: > 50%
[13]
  Activity: > 50%

## CCCCCCCc1cc(-c2ccc(OCC(=O)OCC)cc2)ccc1O
[7]
  Activity: < 20%
[8]
  Activity: < 20%
[9]
  Activity: > 50%
[10]
  Activity: Toxic
[12]
  Activity: Toxic
[13]
  Activity: > 50%

## CCCCCCCc1cc(-c2ccc(O)cc2)ccc1OCC(=O)OCC
[7]
  Activity: < 20%
[8]
  Activity: < 20%
[17]
  Activity: < 20%
[14]
  Activity: < 20%

## CCOC(=O)COc1ccc(-c2ccc(O)cc2)cc1Cc1ccc2ccccc2c1
[8]
  Activity: < 20%
[17]
  Activity: < 20%
[14]
  Activity: < 20%
[15]
  Activity: > 50%

## CCOC(=O)COc1ccc(-c2ccc(O)cc2)cc1Cc1ccc(-c2ccccc2)cc1
[7]
  Activity: < 20%
[8]
  Activity: < 20%
[9]
  Activity: > 50%
[10]
  Activity: Toxic
[12]
  Activity: Toxic
[13]
  Activity: > 50%

## CCOC(=O)COc1ccc(-c2ccc(OCCN(C)C)cc2)cc1Cc1ccc2ccccc2c1
[1]
  Activity: > 50%
[2]
  Activity: > 50%
[10]
  Activity: Toxic
[3]
  Activity: > 50%
[12]
  Activity: Toxic
[5]
  Activity: > 50%
[18]
  IC50: 3.2 µM

## CCCCCCCc1cc(-c2ccc(OCCN(C)C)cc2)ccc1OCC(=O)OCC
[8]
  Activity: < 20%
[17]
  Activity: < 20%
[14]
  Activity: < 20%
[15]
  Activity: > 50%

From ChEMBL document CHEMBL3108721, “4,4'-Unsymmetrically substituted 3,3'-biphenyl alpha helical proteomimetics as potential coactivator binding inhibitors” (Bioorg Med Chem, 2014)
